The values below come from paper PMC7067668 (Journal of biological inorganic chemistry : JBIC : a …, 2019).

One series deals with B16F10 cells. The series can be described thus: Cell uptake and internalization. The series is classed as cell-based, mouse. As to conditions: co-incubation with 10 μg unlabeled LLP2A-PEG4 per well, n = 3. Summed up:
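Radiotracer uptake in B16F10 cells, grown in DMEM with 10% FBS at 37°C, 5% CO2, seeded at 200,000 cells/well 24 h before. Cells were rinsed with HBSS, then given DMEM with 0.1% BSA and 1 mM Mn²⁺ plus ~74 kBq/well Al¹⁸F- or ⁶⁸Ga-labeled test compound, with or without 10 μg/well unlabeled peptide. Sampling was at 0.5, 1, 2 h (⁶⁸Ga) or up to 4 h (¹⁸F). Cells were PBS-washed and gamma-counted.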

In another series the test system is B16F10 xenografts. The series can be described thus: Micro-PET imaging, B16F10 xenografts. In kind it is in vivo, mouse. The following applies: co-injection of 100 μg unlabeled LLP2A-PEG4; 4 mice per group. Summed up:
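Female C57BL/6 mice bore subcutaneous right-shoulder B16F10 grafts (one million cells). They received intravenous Al¹⁸F- or ⁶⁸Ga-labeled test compound, 5.5–7.4 MBq (100–200 pmol), co-injected with 100 μg unlabeled peptide. Static small-animal PET was acquired under 2% isoflurane at 0.5, 1, 2 h p.i. (plus 4 h for ¹⁸F).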

The test system of series [1] is mice bearing B16F10 xenografts. The series can be described thus: Ex vivo biodistribution. As to conditions: n = 5; for liver uptake: i.v. 5.5–7.4 MBq (100–200 pmol). The series is classed as in vivo, mouse. An outline of the steps:
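Female C57BL/6 mice (four weeks old) carried subcutaneous right-shoulder B16F10 grafts (one million cells in PBS). Radiolabeled test compound was injected intravenously at 5.5–7.4 MBq (100–200 pmol), with or without 100 μg unlabeled peptide. Mice were sacrificed at 0.5, 1, 2 h p.i. (4 h for the ¹⁸F tracer). Organs and tumor were weighed and gamma-counted, expressed as %ID/g, n = 5.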

Another series relates to A375 xenografts. The series can be described thus: Micro-PET imaging, VLA-4-negative A375 xenografts. In kind it is in vivo, mouse. The following applies: BALB/c nude mice, 0.5 h, 1 h, 2 h p.i., 5.5–7.4 MBq. An outline of the steps:
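Female BALB/c nude mice carried subcutaneous right-shoulder A375 (VLA-4-negative) grafts of one million cells in PBS. ⁶⁸Ga-labeled test compound was injected intravenously at 5.5–7.4 MBq (100–200 pmol). Static small-animal PET was acquired under 2% isoflurane anesthesia at 0.5, 1 and 2 h p.i.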

Starred links: 1 amine or outer side, 2 acyl side, 3 side chain; linkers in the order of their positions; H or OH if unused. Non-standard residues stand in square brackets, D forms with d. Residues, ends and D or L forms follow the SMILES beside them. *: point of attachment. NOTA(2S-Bn(4-NHCS)) = O=C(O)CN1CCN(CC(=O)O)C[C@H](Cc2ccc(NC(=S)*)cc2)N(CC(=O)O)CC1; NH(CH2CH2O)4CH2CO = O=C(COCCOCCOCCOCCN[*:1])[*:2]; Acryloyl(3-(3-pyridyl),E) = O=C(/C=C/c1cccnc1)*; X1 = O=C(Cc1ccc(N[*:1])cc1)[*:2]; Aad = N[C@@H](CCCC(=O)O)C(=O)O; NH(2-Me-phenyl) = Cc1ccccc1N*; Ac6c = NC1(C(=O)O)CCCCC1; CO = O=C([*:1])[*:2]

Turning to `Cc1ccccc1NC(=O)Nc1ccc(CC(=O)N[C@@H](CCCCNC(=O)/C=C/c2cccnc2)C(=O)N[C@@H](CCCC(=O)O)C(=O)NC2(C(=O)NCCOCCOCCOCCOCC(=O)N[C@@H](CCCCNC(=S)Nc3ccc(C[C@H]4CN(CC(=O)O)CCN(CC(=O)O)CCN4CC(=O)O)cc3)C(N)=O)CCCCC2)cc1` [Al^18F-NOTA-PEG4-LLP2A] ({NH(2-Me-phenyl)-CO}-[X1]K(Acryloyl(3-(3-pyridyl),E))[Aad][Ac6c][NH(CH2CH2O)4CH2CO]K(NOTA(2S-Bn(4-NHCS)))-NH2), in the series on B16F10 cells, the “reduction of cell uptake by blocking dose” value is given as 61.7%. Further, the “activity accumulation in B16F10 xenografts with blocking agent (PET)” value in the series on B16F10 xenografts was “significantly reduced”.
Compound `Cc1ccccc1NC(=O)Nc1ccc(CC(=O)N[C@@H](CCCCNC(=O)/C=C/c2cccnc2)C(=O)N[C@@H](CCCC(=O)O)C(=O)NC2(C(=O)NCCOCCOCCOCCOCC(=O)N[C@@H](CCCCNC(=S)Nc3ccc(C[C@H]4CN(CC(=O)O)CCN(CC(=O)O)CCN4CC(=O)O)cc3)C(N)=O)CCCCC2)cc1` [^68Ga-NOTA-PEG4-LLP2A, metal not drawn] ({NH(2-Me-phenyl)-CO}-[X1]K(Acryloyl(3-(3-pyridyl),E))[Aad][Ac6c][NH(CH2CH2O)4CH2CO]K(NOTA(2S-Bn(4-NHCS)))-NH2) gave a bone uptake in series [1] (0.5 h p.i., B16F10 tumor mice) of 5.75 ± 2.04 %ID/g. In addition, the tumor uptake in series [1] (0.5 h p.i.) is 6.77 ± 1.77 %ID/g. Besides, the liver uptake in series [1] (1 h p.i., B16F10 tumor mice) is reported as 15.3 ± 1.7 %ID/g; in series [1] (2 h p.i., B16F10 tumor mice), 8.0 ± 0.8 %ID/g. The tumor-to-blood ratio in series [1] (1 h p.i.) is on record as 3.3 ± 0.5; in series [1] (2 h p.i.), 7.3 ± 0.6. This compound also returned a colon uptake in series [1] (2 h p.i., B16F10 tumor mice) of 2.1 ± 0.2 %ID/g. In addition, in series [1] (2 h p.i., B16F10 tumor mice), the kidney uptake is listed as 4.5 ± 0.3 %ID/g. For the same compound, the “reduction of cell uptake by blocking dose” value in the series with B16F10 cells came to 79.2%. In addition, the “accumulation in VLA-4-negative A375 xenografts (PET)” value with A375 xenografts is recorded as “did not show specific accumulation”. The “activity accumulation in B16F10 xenografts with blocking agent (PET)” value in the series with B16F10 xenografts is “significantly reduced”.
